H9c2 TAG inh: inhibitors of triacylglycerol accumulation; H9c2 cells, Nile Red lipid (TAG) fluorescence; cells loaded with 200 µM oleic acid; inhibition, % at 12.5 µM; 230,000 tested, 0.66% active;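 active = pattern-corrected inhibition of lipid staining of at least 50% with the nuclear-stain viability signal not falling by more than 50%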;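 also: 0% = DMSO wells and 100% = triacsin C control wells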
MC4R antag cAMP: human MC4R antagonism in cAMP assay. MC4R-expressing cells, MTII-stimulated cAMP, LANCE TR-FRET. inhibition, % at 6.5 µM. 360,000 tested, 0.48% active;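 active = inhibition above its plate's cutoff, the mean of tested wells on that plate plus 3 SD, cut at about 29% in these data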;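 also: 0% = Melanotan II alone and 100% = Melanotan II plus saturating MCL0020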
Target sequence (P32245 whole entry, looked up): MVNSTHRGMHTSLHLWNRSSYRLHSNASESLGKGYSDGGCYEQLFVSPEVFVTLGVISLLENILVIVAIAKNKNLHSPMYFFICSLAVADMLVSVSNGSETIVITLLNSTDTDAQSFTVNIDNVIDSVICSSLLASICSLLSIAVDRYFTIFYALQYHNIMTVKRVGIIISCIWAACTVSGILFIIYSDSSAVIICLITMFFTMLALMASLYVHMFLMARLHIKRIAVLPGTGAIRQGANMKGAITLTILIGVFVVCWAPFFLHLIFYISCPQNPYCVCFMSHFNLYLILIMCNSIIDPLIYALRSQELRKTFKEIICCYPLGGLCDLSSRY
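system = U2OS cells with stable human MC4R expression | also added = Melanotan II challenge after compound preincubation | dosing = one concentration, 6.5 µM nominal | incubation = compound 30 min, challenge 1 h, detection 1 h | measured by = TR-FRET with Eu-cAMP and labeled anti-cAMP, 671 nm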
GalR3 antag: human GalR3 antagonism; HEK293 GalR3-CNG cAMP membrane potential fluorescence; galR3 body fused to GalR1 C-terminus; inhibition, % at 3 µM; 360,000 tested, 0.44% active; AID 651719; O60755;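 active = inhibition above the screen-wide average plus 3 SD, cut at about 13% in these data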;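 also: forskolin and galanin both at EC90 stimulate the cells; cAMP rise reported by CNG channel membrane potential dye signal; 0% = forskolin plus galanin with DMSO and 100% = forskolin alone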
Target sequence (O60755 1-299 limits assumed): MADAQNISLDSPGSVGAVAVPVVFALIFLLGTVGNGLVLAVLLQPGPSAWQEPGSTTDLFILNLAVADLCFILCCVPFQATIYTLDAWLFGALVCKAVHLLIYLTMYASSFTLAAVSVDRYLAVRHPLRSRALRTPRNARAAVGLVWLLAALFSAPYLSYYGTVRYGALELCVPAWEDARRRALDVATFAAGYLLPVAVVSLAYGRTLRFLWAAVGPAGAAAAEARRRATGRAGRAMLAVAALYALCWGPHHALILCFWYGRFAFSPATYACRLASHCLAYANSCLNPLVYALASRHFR
Efflux pump inh: blocks antifungal efflux pumps in multiplex yeast assay; inhibition, % at 10 µM; 330,000 tested, 0.44% active; S. cerevisiae Candida pump triplex, Nile Red efflux;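 active = plate passing quality check with inhibition over a set limit, or well fluorescence over plate mean plus 4 SD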;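 also: Nile Red retained in pooled yeast measured as flow cytometry median fluorescence; 0% = buffer negative control and 100% = Enniatin B positive control; higher means more Nile Red kept so more efflux inhibition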
Calb FLC: affects C. albicans growth with fluconazole. 300,000 tested, 0.57% active. C. albicans CaCi-2 + fluconazole, Alamar Blue growth, 48 h. growth inhibition, % (concentration not given with the values);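 active = growth inhibition above about 58% in most replicates, limit read from the data, passing the limit was not always enough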;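 also: all wells also contain fluconazole at 8 µg/ml as a sub-toxic cotreatment; 0% = median of DMSO wells and 100% = median of geldanamycin control wells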
MC4R ag barr: activates human MC4R beta-arrestin recruitment; P32245; U2OS MC4R beta-arrestin complementation, luminescence; percent of melanotan II response, DMSO zero; activation, % at 8.9 µM; 360,000 tested, 0.98% active;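 active = activation above a per-plate cutoff, the mean activation of sample wells on that plate plus 3 SD, cut at about 8% in these data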
Yeast cmpd fluor: flagged as fluorescent in efflux inhibitor counter-screen | shares compounds with Efflux pump inh | S. cerevisiae AD/pABC3, compound fluorescence, flow cytometry | fluorescence ratio to DMSO, % at 10 µM | 1,700 tested, 4% active | AID 588517;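 active = fluorescence ratio to DMSO above its plate's cutoff, the plate mean ratio plus 5 SD, cut at about 210% in these data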;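 also: unstained yeast with no Nile Red so the signal is compound autofluorescence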
CaMdr1 efflux inh: blocks the Candida albicans Mdr1 efflux pump in yeast; S. cerevisiae AD/CaMDR1, Nile Red efflux, flow cytometry; shares compounds with Efflux pump inh; 1,700 tested, 1% active; inhibition, % at 10 µM; in the data active = inhibition above about 26%;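 also: 0% = DMSO vehicle and 100% = reference inhibitor; higher means more Nile Red retained so more efflux inhibition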
Cdr2 pump inh: Candida Cdr2 efflux pump inhibition | shares compounds with Efflux pump inh | S. cerevisiae AD/CaCDR2, Nile Red retention, flow cytometry | Nile Red retention ratio vs DMSO, % at 10 µM | 1,700 tested, 4% active; in the data active = Nile Red retention ratio vs DMSO above about 190%;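 also: higher ratio means more blocking of Cdr2 efflux of the dye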
Cdr1 pump inh: Candida Cdr1 efflux pump inhibition. inhibition, % at 10 µM. 1,700 tested, 1% active. shares compounds with Efflux pump inh. S. cerevisiae AD/CaCDR1, Nile Red efflux, flow cytometry;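 active = inhibition above the screen-wide mean plus twice its standard deviation, cut at about 32% in these data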
The depositor's hits bear a star. Compounds with a hit are over-represented: about 2.9% of the library has one in this group of screens.

Screening O=C(N1CCOCC1)N1CCN(S(=O)(=O)c2cccc([N+](=O)[O-])c2)CC1 returned MC4R antag cAMP 1, GalR3 antag -6, Efflux pump inh 1.8*, Calb FLC 11, MC4R ag barr 1, Yeast cmpd fluor 104, CaMdr1 efflux inh 0, Cdr2 pump inh 96 and Cdr1 pump inh 0.
For COc1ccc(NC(=O)C2(C)CCCN(C(C)=O)C2)cc1F (configuration not stated) the results were H9c2 TAG inh -8, MC4R antag cAMP 8, GalR3 antag -6 and MC4R ag barr 1.
For O=C(Nc1ccc(CN2CCS(=O)(=O)CC2)cc1)c1ccc(C(F)(F)F)cc1 the results were H9c2 TAG inh -6, MC4R antag cAMP 13, GalR3 antag -1, Efflux pump inh 0, Calb FLC 1 and MC4R ag barr -1.
For O=C(COC(=O)c1cccc(Cl)c1Cl)NCCN1C(=O)CSC1=O the results were H9c2 TAG inh 3, MC4R antag cAMP 8, GalR3 antag -5, Efflux pump inh 0, Calb FLC 4, MC4R ag barr -1, Yeast cmpd fluor 112, CaMdr1 efflux inh 0, Cdr2 pump inh 108 and Cdr1 pump inh 0.
CCOc1ccc(C(=O)NCC(C)CN(C)C)cc1OCC (configuration not stated) was read as H9c2 TAG inh -13, MC4R antag cAMP -4, GalR3 antag -1, Efflux pump inh 0, Calb FLC -1 and MC4R ag barr 0.
Screening O=C(Oc1c(Cl)cc(Cl)c2cccnc12)N1CCCCC1 returned MC4R antag cAMP 5, GalR3 antag -3, Efflux pump inh 0, Calb FLC 20 and MC4R ag barr -1.
For CCCCCCCCN1C(=O)[C@@H](CC(=O)NCCc2ccccc2OC)C[C@@]2(C(=O)OC)C1=C[C@H](C(C)(C)C)O[C@@H]2C the results were GalR3 antag -3.
`COC(=O)c1cc2c(c3c4cc(OC)ccc4n(S(=O)(=O)c4ccc(C)cc4)c13)C(=O)N(Cc1ccccc1)C2` gave GalR3 antag -6.
For CCCOC(=O)c1ccc(NC(=O)C2C3CCC(C3)C2C(=O)O)cc1 (configuration not stated) the results were MC4R antag cAMP 1, GalR3 antag -2, Efflux pump inh 15*, Calb FLC 4, MC4R ag barr -2, Yeast cmpd fluor 105, CaMdr1 efflux inh 0, Cdr2 pump inh 102 and Cdr1 pump inh 0.
Screening CCCNC(=O)C1(C)CCCN(C(=O)c2ccccc2OC(F)(F)F)C1 (configuration not stated) returned H9c2 TAG inh -3, MC4R antag cAMP 12, GalR3 antag -4 and MC4R ag barr 0.
For Cc1sc(NC(=S)NC(=O)c2cccs2)nc1-c1ccc(C(C)C)cc1 the results were MC4R antag cAMP 11, GalR3 antag -1, Efflux pump inh 0.9*, Calb FLC -6, MC4R ag barr -2, Yeast cmpd fluor 103, CaMdr1 efflux inh 0, Cdr2 pump inh 94 and Cdr1 pump inh 0.
CCOC(=O)c1c(-c2ccccc2)csc1NC(=O)c1cc(-c2ccccc2OC)on1 was read as H9c2 TAG inh -4, MC4R antag cAMP 12, GalR3 antag 7, Efflux pump inh 0.7*, Calb FLC -20, MC4R ag barr 0, Yeast cmpd fluor 89, CaMdr1 efflux inh 0, Cdr2 pump inh 114 and Cdr1 pump inh 0.
`CC1Cc2ccccc2N1S(=O)(=O)c1cccc(C(=O)N2CCN(c3ncccn3)CC2)c1` (configuration not stated) gave H9c2 TAG inh -18, MC4R antag cAMP -6, GalR3 antag -1, Efflux pump inh 0.9*, Calb FLC 19, MC4R ag barr 1, Yeast cmpd fluor 106, CaMdr1 efflux inh 0, Cdr2 pump inh 103 and Cdr1 pump inh 0.
`O=c1[nH]c(=S)[nH]c2c1[C@H](CCc1cccc(Cl)c1)O[C@H](C1CCCC1)C2` gave GalR3 antag -3.
For COCCCn1c(SCc2cccc(C(F)(F)F)c2)nc2cc(OC)c(OC)cc2c1=N the results were H9c2 TAG inh 39, MC4R antag cAMP 12, GalR3 antag -3, Efflux pump inh 0, Calb FLC 18 and MC4R ag barr 1.
Screening O=S(=O)(Cc1ccccc1)N1CCN(Cc2ccc3c(c2)OCO3)CC1 returned H9c2 TAG inh -5, MC4R antag cAMP 1, GalR3 antag -4, Efflux pump inh 1.1*, Calb FLC -50, MC4R ag barr 1, Yeast cmpd fluor 103, CaMdr1 efflux inh 0, Cdr2 pump inh 93 and Cdr1 pump inh 0.
Screening O=C(NCc1ccc(Cl)cc1)N1CCc2ccccc2C1 returned MC4R antag cAMP 3, GalR3 antag -8, Efflux pump inh 1.3*, Calb FLC -2, MC4R ag barr -1, Yeast cmpd fluor 106, CaMdr1 efflux inh 0, Cdr2 pump inh 108 and Cdr1 pump inh 0.
For CCOC(=O)C1CCN(S(=O)(=O)c2ccc3c(c2)CCN3C(=O)C2CCC2)CC1 the results were MC4R antag cAMP 2, Efflux pump inh 0, Calb FLC -15, MC4R ag barr -2, Yeast cmpd fluor 118, CaMdr1 efflux inh 0, Cdr2 pump inh 120 and Cdr1 pump inh 0.
Screening NC(=O)c1nc(-c2cccs2)nc2c1[nH]c(=O)n2-c1ccc(F)cc1 returned H9c2 TAG inh 4, MC4R antag cAMP 3, GalR3 antag -1, Efflux pump inh 0, Calb FLC 3, MC4R ag barr 2, Yeast cmpd fluor 103, CaMdr1 efflux inh 0, Cdr2 pump inh 106 and Cdr1 pump inh 0.
Screening C=CC[C@]12C[C@@]3(O[C@H](c4ccccn4)N=C3C[C@H](c3ccc(OC)cc3)[C@H]1C)N(C1CCN(Cc3ccccc3)CC1)C2=O returned GalR3 antag 1.
For O=C(NCC(c1cccs1)N1CCOCC1)c1ccc(Cl)c(S(=O)(=O)N2CCOCC2)c1 (configuration not stated) the results were H9c2 TAG inh 9, MC4R antag cAMP 4, GalR3 antag -6, Efflux pump inh 1.1*, Calb FLC -3, MC4R ag barr 2, Yeast cmpd fluor 102, CaMdr1 efflux inh 0, Cdr2 pump inh 97 and Cdr1 pump inh 0.
`C[C@@H]1CN([C@@H](C)CO)C(=O)CCCn2nncc2CO[C@@H]1CN(C)S(=O)(=O)c1ccccc1` gave H9c2 TAG inh -10, MC4R antag cAMP 1, GalR3 antag -5 and MC4R ag barr -1.
Screening C=CCOc1ccc(Cl)cc1-c1noc(-c2csc([C@H]3C[C@H](O)[C@@H](CO)O3)n2)n1 returned H9c2 TAG inh 16, MC4R antag cAMP 1, GalR3 antag -4 and MC4R ag barr -1.

From PubChem
